Measured values reported in ChEMBL document CHEMBL4028900, “Design of Novel 3-Pyrimidinylazaindole CDK2/9 Inhibitors with Potent In Vitro and In Vivo Antitumor Efficacy in a Triple-Negative Breast Cancer Model” (J Med Chem, 2017).

Assays:
[1] = test system: 4T1; assay: Antitumor activity against mouse 4T1 cells allografted in Balb/C mouse assessed as tumor growth inhibition at 5 mg/kg, iv administered every 3 days for 21 days measured 2 times for every week during dosing relative to control; assay type: functional; details: 4T1, iv, read-out: TGI
Procedure, shortened: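 4T1 cells were grown in RPMI-1640 with 10% FBS, pyruvate and NEAA at 37 °C and 5% CO2. Female Balb/C mice received 1×10^6 cells into the second mammary fat pad. At about 100 mm3, mice were grouped five per group and dosed by tail vein in 200 µL (PBS diluent) every three days for 21 days. Tumor volume (L×B²/2, caliper) and body weight were taken twice weekly. The experiment was repeated twice.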

[2] = test system: Mus musculus; assay: Toxicity in Balb/C mouse allografted with mouse 4T1 cells assessed as mortality at 5 mg/kg, iv administered every 3 days for 21 days; assay type: organism-based; details: in vivo
[3] = test system: Mus musculus; assay: Toxicity in Balb/C mouse allografted with mouse 4T1 cells assessed as body weight loss at 5 mg/kg, iv administered every 3 days for 21 days measured 2 times for every week during dosing; assay type: organism-based; details: in vivo
Procedure, shortened: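 Female Balb/c mice received 1×10^6 4T1 cells into the second mammary fat pad. At about 100 mm3 tumor volume they were split into groups of five. Doses were given iv by tail vein in 200 µL every three days for 21 days, with a PBS diluent control. Body weight and tumor size were measured twice weekly, and the experiment was repeated twice.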

[4] = test system: Mus musculus; assay: Toxicity in Swiss mouse allografted with Swiss mouse EAC cells assessed as body weight at 22 mg/kg, ip administered for 5 days measured on day 5 post last dose (reference value: 27.1 g); assay type: organism-based; details: in vivo, 120 h
[5] = test system: Mus musculus; assay: Toxicity in Swiss mouse allografted with Swiss mouse EAC cells assessed as body weight at 22 mg/kg, ip measured on day 1 (reference value: 26.2 g); assay type: organism-based; details: in vivo
[6] = test system: Mus musculus; assay: Toxicity in Swiss mouse allografted with Swiss mouse EAC cells assessed as body weight at 22 mg/kg, ip administered for 9 days measured on day 9 post last dose (reference value: 27.9 g); assay type: organism-based; details: in vivo, 216 h
[7] = test system: Mus musculus; assay: Toxicity in Swiss mouse allografted with Swiss mouse EAC cells assessed as body weight at 22 mg/kg, ip administered for 13 days measured on day 13 post last dose (reference value: 28.7 g); assay type: organism-based; details: in vivo, 312 h
[8] = test system: Ehrlich; assay: Antitumor activity against Swiss mouse EAC cells allografted in Swiss mouse assessed as tumor growth inhibition at 22 mg/kg, ip administered for 13 days measured on day 13 post last dose relative to control; assay type: functional; details: 312 h, read-out: TGI
[9] = test system: Mus musculus; assay: Toxicity in Swiss mouse allografted with Swiss mouse EAC cells assessed as mortality at 22 mg/kg, ip administered for 9 to 13 days; assay type: organism-based; details: in vivo
[10] = test system: HCT-116; assay: Antiproliferative activity against human HCT116 cells after 72 hrs by SRB assay; details: HCT-116, 72 h
[11] = test system: SH-SY5Y; assay: Antiproliferative activity against human SH-SY5Y cells after 24 hrs by MTT assay; assay type: functional, cell-based
[12] = Plasma concentration in BALB/c mouse at 2.5 mg/kg, iv at […] by LC/MS-MS analysis; assay type: ADME, organism-based
[13] = Plasma concentration in BALB/c mouse at 2.5 mg/kg, iv at 0.25 hrs by LC/MS-MS analysis; assay type: ADME, organism-based
[14] = Plasma concentration in BALB/c mouse at 2.5 mg/kg, iv at 0.5 hrs by LC/MS-MS analysis; assay type: ADME, organism-based
[15] = Plasma concentration in BALB/c mouse at 2.5 mg/kg, iv at 1 hr by LC/MS-MS analysis; assay type: ADME, organism-based
[16] = target: Aurora kinase A (Homo sapiens) (UniProt O14965); assay: Inhibition of aurora A (unknown origin) at 100 nM relative to control
[17] = target: Glycogen synthase kinase-3 beta (Homo sapiens) (UniProt P49841); assay: Inhibition of GSK3b (unknown origin) at 100 nM relative to control
[18] = target: Insulin receptor-related protein (Homo sapiens) (UniProt P14616); assay: Inhibition of IRR (unknown origin) at 100 nM relative to control
[19] = target: Serine/threonine-protein kinase PLK1 (Homo sapiens) (UniProt P53350); assay: Inhibition of PLK1 (unknown origin) at 100 nM relative to control
[20] = target: Ribosomal protein S6 kinase beta-1 (Homo sapiens) (UniProt P23443); assay: Inhibition of S6K1 (unknown origin) at 100 nM relative to control
[21] = target: Serine/threonine-protein kinase Sgk1 (Homo sapiens) (UniProt O00141); assay: Inhibition of SGK (unknown origin) at 100 nM relative to control
[22] = target: Vascular endothelial growth factor receptor 1 (Homo sapiens) (UniProt P17948); assay: Inhibition of VEGFR1 (unknown origin) at 100 nM relative to control
[23] = target: Inhibitor of nuclear factor kappa-B kinase subunit beta (Homo sapiens) (UniProt O14920); assay: Inhibition of IKKbeta (unknown origin) at 100 nM relative to control
[24] = target: Phosphatidylinositol 4,5-bisphosphate 3-kinase catalytic subunit alpha isoform (Homo sapiens) (UniProt P42336); assay: Inhibition of PI3Kalpha (unknown origin) at 100 nM relative to control
[25] = target: Protein-tyrosine kinase 6 (Homo sapiens) (UniProt Q13882); assay: Inhibition of BRK (unknown origin) at 100 nM relative to control
[26] = target: Serine/threonine-protein kinase Chk1 (Homo sapiens) (UniProt O14757); assay: Inhibition of CHK1 (unknown origin) at 100 nM relative to control
[27] = target: Tyrosine-protein kinase CSK (Homo sapiens) (UniProt P41240); assay: Inhibition of CSK (unknown origin) at 100 nM relative to control
[28] = target: Tyrosine-protein kinase JAK3 (Homo sapiens) (UniProt P52333); assay: Inhibition of JAK3 (unknown origin) at 100 nM relative to control
[29] = target: Mitogen-activated protein kinase 10 (Homo sapiens) (UniProt P53779); assay: Inhibition of JNK3 (unknown origin) at 100 nM relative to control
[30] = target: Serine/threonine-protein kinase 26 (Homo sapiens) (UniProt Q9P289); assay: Inhibition of MST4 (unknown origin) at 100 nM relative to control
[31] = target: Tyrosine-protein kinase Lck (Homo sapiens) (UniProt P06239); assay: Inhibition of LCK (unknown origin) at 100 nM relative to control
[32] = target: Serine/threonine-protein kinase Nek6 (Homo sapiens) (UniProt Q9HC98); assay: Inhibition of NEK6 (unknown origin) at 100 nM relative to control
[33] = target: Aurora kinase A (Homo sapiens) (UniProt O14965); assay: Inhibition of aurora A (unknown origin) at 500 nM relative to control
[34] = target: Glycogen synthase kinase-3 beta (Homo sapiens) (UniProt P49841); assay: Inhibition of GSK3b (unknown origin) at 500 nM relative to control
[35] = target: Insulin receptor-related protein (Homo sapiens) (UniProt P14616); assay: Inhibition of IRR (unknown origin) at 500 nM relative to control
[36] = target: Serine/threonine-protein kinase PLK1 (Homo sapiens) (UniProt P53350); assay: Inhibition of PLK1 (unknown origin) at 500 nM relative to control
[37] = target: Ribosomal protein S6 kinase beta-1 (Homo sapiens) (UniProt P23443); assay: Inhibition of S6K1 (unknown origin) at 500 nM relative to control
[38] = target: Serine/threonine-protein kinase Sgk1 (Homo sapiens) (UniProt O00141); assay: Inhibition of SGK (unknown origin) at 500 nM relative to control
[39] = target: Vascular endothelial growth factor receptor 1 (Homo sapiens) (UniProt P17948); assay: Inhibition of VEGFR1 (unknown origin) at 500 nM relative to control
[40] = target: Inhibitor of nuclear factor kappa-B kinase subunit beta (Homo sapiens) (UniProt O14920); assay: Inhibition of IKKbeta (unknown origin) at 500 nM relative to control
[41] = target: Phosphatidylinositol 4,5-bisphosphate 3-kinase catalytic subunit alpha isoform (Homo sapiens) (UniProt P42336); assay: Inhibition of PI3Kalpha (unknown origin) at 500 nM relative to control
[42] = target: Protein-tyrosine kinase 6 (Homo sapiens) (UniProt Q13882); assay: Inhibition of BRK (unknown origin) at 500 nM relative to control
[43] = target: Serine/threonine-protein kinase Chk1 (Homo sapiens) (UniProt O14757); assay: Inhibition of CHK1 (unknown origin) at 500 nM relative to control
[44] = target: Tyrosine-protein kinase CSK (Homo sapiens) (UniProt P41240); assay: Inhibition of CSK (unknown origin) at 500 nM relative to control
[45] = target: Tyrosine-protein kinase JAK3 (Homo sapiens) (UniProt P52333); assay: Inhibition of JAK3 (unknown origin) at 500 nM relative to control
[46] = target: Mitogen-activated protein kinase 10 (Homo sapiens) (UniProt P53779); assay: Inhibition of JNK3 (unknown origin) at 500 nM relative to control
[47] = target: Serine/threonine-protein kinase 26 (Homo sapiens) (UniProt Q9P289); assay: Inhibition of MST4 (unknown origin) at 500 nM relative to control
[48] = target: Tyrosine-protein kinase Lck (Homo sapiens) (UniProt P06239); assay: Inhibition of LCK (unknown origin) at 500 nM relative to control
[49] = target: Serine/threonine-protein kinase Nek6 (Homo sapiens) (UniProt Q9HC98); assay: Inhibition of NEK6 (unknown origin) at 500 nM relative to control
[50] = test system: MDA-MB-231; assay: Antiproliferative activity against human MDA-MB-231 cells
[51] = test system: MDA-MB-468; assay: Antiproliferative activity against human MDA-MB-468 cells
[52] = test system: T47D; assay: Antiproliferative activity against human T47D cells after 72 hrs by SRB assay
[53] = test system: BT-549; assay: Antiproliferative activity against human BT549 cells
[54] = test system: MCF7; assay: Antiproliferative activity against human MCF7 cells
[55] = test system: 4T1; assay: Antiproliferative activity against mouse 4T1 cells after 24 hrs by MTT assay; details: 4T1, 24 h
[56] = Antiproliferative activity against HEK cells; details: Homo sapiens, HEK293
[57] = Selectivity ratio of IC50 for HEK cells to IC50 for human MCF7 cells
[58] = test system: 4T1; assay: Antitumor activity against mouse 4T1 cells allografted in Balb/C mouse assessed as tumor growth inhibition at 15 mg/kg, iv administered every 3 days for 21 days measured 2 times for every week during dosing relative to control; assay type: functional; details: 4T1, iv, read-out: TGI
[59] = target: Dual specificity tyrosine-phosphorylation-regulated kinase 1A (Homo sapiens) (UniProt Q13627); details: at 100 nM
[60] = target: Dual specificity tyrosine-phosphorylation-regulated kinase 1A (Homo sapiens) (UniProt Q13627); details: at 500 nM

Serine/threonine-protein kinase Sgk1 (Homo sapiens), sequence (O00141 whole entry): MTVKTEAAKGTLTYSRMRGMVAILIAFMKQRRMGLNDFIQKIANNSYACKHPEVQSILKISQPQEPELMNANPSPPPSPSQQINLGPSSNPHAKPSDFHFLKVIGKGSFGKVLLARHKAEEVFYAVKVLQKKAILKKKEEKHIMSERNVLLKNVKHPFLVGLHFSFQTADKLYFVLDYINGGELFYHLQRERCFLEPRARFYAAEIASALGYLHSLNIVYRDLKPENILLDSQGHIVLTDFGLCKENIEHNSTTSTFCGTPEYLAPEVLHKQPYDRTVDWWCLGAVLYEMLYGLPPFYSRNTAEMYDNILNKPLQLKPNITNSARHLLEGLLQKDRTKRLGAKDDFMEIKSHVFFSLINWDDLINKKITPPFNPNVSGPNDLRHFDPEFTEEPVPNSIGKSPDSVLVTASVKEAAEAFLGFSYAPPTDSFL
Ribosomal protein S6 kinase beta-1 (Homo sapiens), sequence (P23443 whole entry, looked up): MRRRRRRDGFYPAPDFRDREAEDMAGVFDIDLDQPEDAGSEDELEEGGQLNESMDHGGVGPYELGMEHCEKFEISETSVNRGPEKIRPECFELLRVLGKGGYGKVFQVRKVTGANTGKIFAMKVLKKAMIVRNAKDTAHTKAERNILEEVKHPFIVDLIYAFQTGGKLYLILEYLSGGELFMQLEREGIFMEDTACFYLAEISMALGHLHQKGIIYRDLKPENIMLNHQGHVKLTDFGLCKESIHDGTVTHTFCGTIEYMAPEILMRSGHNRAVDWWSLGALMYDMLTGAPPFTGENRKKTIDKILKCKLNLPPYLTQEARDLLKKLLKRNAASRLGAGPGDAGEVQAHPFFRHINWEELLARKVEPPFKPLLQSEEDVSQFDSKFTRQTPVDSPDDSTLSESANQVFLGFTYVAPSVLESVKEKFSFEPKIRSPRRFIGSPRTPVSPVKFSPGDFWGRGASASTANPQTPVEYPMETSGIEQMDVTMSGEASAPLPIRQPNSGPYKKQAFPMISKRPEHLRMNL
Tyrosine-protein kinase CSK (Homo sapiens), sequence (P41240 2-450 limits assumed): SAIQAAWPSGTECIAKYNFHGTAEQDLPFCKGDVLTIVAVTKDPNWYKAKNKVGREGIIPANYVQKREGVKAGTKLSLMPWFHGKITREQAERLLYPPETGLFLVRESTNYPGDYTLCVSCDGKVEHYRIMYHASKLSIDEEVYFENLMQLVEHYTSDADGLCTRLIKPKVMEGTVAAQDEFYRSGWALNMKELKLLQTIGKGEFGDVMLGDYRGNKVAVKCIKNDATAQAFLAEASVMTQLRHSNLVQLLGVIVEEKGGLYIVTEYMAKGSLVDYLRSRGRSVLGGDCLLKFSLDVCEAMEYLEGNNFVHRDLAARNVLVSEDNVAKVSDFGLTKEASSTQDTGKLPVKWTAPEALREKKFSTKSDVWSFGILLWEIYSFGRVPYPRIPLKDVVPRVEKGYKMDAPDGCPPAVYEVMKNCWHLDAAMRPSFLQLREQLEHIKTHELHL
Inhibitor of nuclear factor kappa-B kinase subunit beta (Homo sapiens), sequence (O14920 whole entry, canonical isoform): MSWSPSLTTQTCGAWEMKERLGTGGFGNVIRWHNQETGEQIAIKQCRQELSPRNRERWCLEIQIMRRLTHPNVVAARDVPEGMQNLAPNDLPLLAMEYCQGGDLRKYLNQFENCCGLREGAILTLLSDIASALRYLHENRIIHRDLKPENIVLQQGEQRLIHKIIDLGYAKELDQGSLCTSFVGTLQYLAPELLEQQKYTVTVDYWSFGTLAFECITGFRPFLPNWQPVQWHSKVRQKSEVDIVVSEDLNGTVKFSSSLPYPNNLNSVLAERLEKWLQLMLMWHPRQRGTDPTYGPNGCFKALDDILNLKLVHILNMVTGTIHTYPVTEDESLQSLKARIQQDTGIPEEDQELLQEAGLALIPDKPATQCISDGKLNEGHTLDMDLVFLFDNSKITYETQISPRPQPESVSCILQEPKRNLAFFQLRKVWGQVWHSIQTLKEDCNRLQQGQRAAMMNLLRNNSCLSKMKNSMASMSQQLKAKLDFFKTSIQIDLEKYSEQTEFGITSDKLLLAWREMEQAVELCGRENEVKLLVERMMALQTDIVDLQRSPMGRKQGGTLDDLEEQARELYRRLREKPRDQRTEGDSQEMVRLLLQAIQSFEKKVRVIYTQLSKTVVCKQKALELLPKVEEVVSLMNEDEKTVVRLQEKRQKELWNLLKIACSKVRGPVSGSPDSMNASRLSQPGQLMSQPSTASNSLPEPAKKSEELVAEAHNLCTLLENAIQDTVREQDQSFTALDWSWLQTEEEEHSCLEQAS
Phosphatidylinositol 4,5-bisphosphate 3-kinase catalytic subunit alpha isoform (Homo sapiens), sequence (P42336 whole entry, canonical isoform): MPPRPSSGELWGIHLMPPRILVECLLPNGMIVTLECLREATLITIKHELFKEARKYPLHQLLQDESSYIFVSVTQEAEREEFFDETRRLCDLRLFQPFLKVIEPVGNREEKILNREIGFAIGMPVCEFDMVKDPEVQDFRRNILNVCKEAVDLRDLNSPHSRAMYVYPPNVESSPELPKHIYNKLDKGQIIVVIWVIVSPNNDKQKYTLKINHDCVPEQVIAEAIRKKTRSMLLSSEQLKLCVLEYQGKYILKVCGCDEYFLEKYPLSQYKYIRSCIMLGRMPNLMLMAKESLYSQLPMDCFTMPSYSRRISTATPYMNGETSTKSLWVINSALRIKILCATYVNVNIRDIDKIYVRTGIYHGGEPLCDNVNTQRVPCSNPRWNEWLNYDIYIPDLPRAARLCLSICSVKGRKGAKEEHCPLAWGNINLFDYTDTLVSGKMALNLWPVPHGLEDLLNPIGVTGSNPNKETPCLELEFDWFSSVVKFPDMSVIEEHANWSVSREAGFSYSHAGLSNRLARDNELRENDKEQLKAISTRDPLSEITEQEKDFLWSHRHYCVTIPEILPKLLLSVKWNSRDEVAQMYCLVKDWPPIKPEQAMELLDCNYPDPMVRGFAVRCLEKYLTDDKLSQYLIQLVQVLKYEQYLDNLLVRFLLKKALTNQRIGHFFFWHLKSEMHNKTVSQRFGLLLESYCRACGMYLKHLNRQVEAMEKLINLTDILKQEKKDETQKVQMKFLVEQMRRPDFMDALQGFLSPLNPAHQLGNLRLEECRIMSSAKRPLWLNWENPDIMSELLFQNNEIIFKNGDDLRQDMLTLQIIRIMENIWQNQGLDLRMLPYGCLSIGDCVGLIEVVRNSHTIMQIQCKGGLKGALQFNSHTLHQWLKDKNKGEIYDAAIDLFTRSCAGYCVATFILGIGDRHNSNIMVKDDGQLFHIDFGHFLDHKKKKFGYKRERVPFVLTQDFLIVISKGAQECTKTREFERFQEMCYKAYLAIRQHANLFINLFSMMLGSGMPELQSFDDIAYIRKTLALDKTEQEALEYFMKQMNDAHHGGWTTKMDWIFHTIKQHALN
Serine/threonine-protein kinase 26 (Homo sapiens), sequence (Q9P289 2-416 limits assumed): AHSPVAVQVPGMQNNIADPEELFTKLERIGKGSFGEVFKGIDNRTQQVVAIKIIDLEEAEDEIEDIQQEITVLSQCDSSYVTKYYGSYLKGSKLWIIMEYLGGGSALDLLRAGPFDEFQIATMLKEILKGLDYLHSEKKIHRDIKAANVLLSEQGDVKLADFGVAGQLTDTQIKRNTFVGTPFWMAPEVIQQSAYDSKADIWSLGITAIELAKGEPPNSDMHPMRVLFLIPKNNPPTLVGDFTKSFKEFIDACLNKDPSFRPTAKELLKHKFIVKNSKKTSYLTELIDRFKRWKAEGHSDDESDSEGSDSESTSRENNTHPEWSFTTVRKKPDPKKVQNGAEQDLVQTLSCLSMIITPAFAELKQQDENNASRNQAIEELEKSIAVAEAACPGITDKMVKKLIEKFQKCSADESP
Vascular endothelial growth factor receptor 1 (Homo sapiens), sequence (P17948 whole entry): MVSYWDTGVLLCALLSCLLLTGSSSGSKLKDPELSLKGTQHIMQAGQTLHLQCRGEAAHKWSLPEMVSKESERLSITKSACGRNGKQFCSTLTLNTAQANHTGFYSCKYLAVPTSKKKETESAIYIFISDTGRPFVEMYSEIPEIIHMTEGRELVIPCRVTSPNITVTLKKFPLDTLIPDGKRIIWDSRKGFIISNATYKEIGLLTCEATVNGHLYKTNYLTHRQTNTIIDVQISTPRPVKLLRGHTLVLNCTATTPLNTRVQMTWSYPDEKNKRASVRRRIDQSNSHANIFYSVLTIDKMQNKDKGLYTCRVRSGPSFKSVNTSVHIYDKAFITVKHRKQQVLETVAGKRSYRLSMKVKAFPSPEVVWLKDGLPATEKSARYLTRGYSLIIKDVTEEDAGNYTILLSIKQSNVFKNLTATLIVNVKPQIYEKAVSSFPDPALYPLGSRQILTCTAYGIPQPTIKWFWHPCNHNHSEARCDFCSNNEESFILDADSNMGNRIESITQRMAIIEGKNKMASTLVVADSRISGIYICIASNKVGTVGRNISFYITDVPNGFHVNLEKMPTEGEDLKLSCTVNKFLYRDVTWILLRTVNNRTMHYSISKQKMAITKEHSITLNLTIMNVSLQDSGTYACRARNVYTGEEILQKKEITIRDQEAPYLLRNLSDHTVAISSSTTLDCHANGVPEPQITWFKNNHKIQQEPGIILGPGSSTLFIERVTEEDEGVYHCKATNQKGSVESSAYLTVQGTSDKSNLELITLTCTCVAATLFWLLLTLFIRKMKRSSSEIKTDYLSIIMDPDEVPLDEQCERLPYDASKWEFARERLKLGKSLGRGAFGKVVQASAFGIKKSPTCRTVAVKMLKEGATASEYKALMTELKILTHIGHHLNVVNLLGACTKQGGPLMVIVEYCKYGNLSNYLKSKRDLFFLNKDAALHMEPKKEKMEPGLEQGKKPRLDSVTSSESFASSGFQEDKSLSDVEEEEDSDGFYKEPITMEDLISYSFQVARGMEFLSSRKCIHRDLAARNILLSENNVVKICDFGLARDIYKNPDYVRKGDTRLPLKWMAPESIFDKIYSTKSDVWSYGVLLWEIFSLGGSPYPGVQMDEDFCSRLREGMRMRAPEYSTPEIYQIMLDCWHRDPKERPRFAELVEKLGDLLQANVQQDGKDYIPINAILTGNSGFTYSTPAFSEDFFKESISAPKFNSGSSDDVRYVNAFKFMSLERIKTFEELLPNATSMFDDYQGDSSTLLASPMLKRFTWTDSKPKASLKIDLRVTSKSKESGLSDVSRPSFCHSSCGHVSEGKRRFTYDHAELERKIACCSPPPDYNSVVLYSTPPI

Q: With `COc1cccc2c1C(=O)c1c(O)c3c(c(O)c1C2=O)C[C@@](O)(C(=O)CO)C[C@@H]3O[C@H]1C[C@H](N)[C@H](O)[C@H](C)O1` [DOXORUBICIN] as the molecule, how does the inhibition in vivo at 5 mg/kg [1] read?
A: 97.3%

Q: And the Activity [2]?
A: Non-Toxic

Q: And the Activity [3]?
A: Toxic

Q: For `O=c1[nH]cc(F)c(=O)[nH]1` [FLUOROURACIL], which Activity [4] is on record?
A: 25 g

Q: What about the Activity [5] of the same molecule?
A: 26 g

Q: And the Activity [6]?
A: 24.57 g

Q: What about the Activity [7] of the same molecule?
A: 24.85 g

Q: And the inhibition in vivo at 22 mg/kg [8]?
A: 50.4%

Q: And the Activity [9]?
A: Non-Toxic

Q: What does the source list for `COc1ccnc2[nH]cc(-c3ccnc(N)n3)c12` [MERIOLIN 3]?
A: IC50 [10]: 100 nM; IC50 [11]: 120 nM; concentration at […] [12]: 313 ng/mL; concentration at 0.25 h [13]: 141 ng/mL; concentration at 0.5 h [14]: 54.9 ng/mL; concentration at 1 h [15]: 35.3 ng/mL; inhibition [16]: 10.6%; inhibition [17]: 13.4%; inhibition [18]: 6.9%; inhibition [19]: -1.7%; inhibition [20]: 84.5%; inhibition [21]: 29.3%; inhibition [22]: 0.9%; inhibition [23]: 37.2%; inhibition [24]: 11.5%; inhibition [25]: 10.6%; inhibition [26]: 13.4%; inhibition [27]: 6.9%; inhibition [28]: 31.9%; inhibition [29]: -7.9%; inhibition [30]: 6.7%; inhibition [31]: 7.3%; inhibition [32]: 4.1%; inhibition [33]: 9.5%; inhibition [34]: 13.7%; inhibition [35]: -4.6%; inhibition [36]: 14.6%; inhibition [37]: 91.7%; inhibition [38]: 38.1%; inhibition [39]: 3.1%; inhibition [40]: 43.8%; inhibition [41]: 21.1%; inhibition [42]: 9.5%; inhibition [43]: 13.7%; inhibition [44]: -4.6%; inhibition [45]: 14.6%; inhibition [46]: -2.6%; inhibition [47]: 11.4%; inhibition [48]: 8.3%; inhibition [49]: 20.1%; IC50 [50]: 200 nM; IC50 [51]: 160 nM; IC50 [52]: 200 nM; IC50 [53]: 130 nM; IC50 [54]: 200 nM; IC50 [55]: 650 nM; IC50 [56]: 188 nM; Ratio IC50 [57]: 0.94; inhibition in vivo at 15 mg/kg [58]: 95%; inhibition [59]: 96%; inhibition [60]: 98.3%
